Positions count from the first letter of the chain named.
Key:
Assay type in all cases: cell-based
[1] = target: T1, hTRPV3 (Homo sapiens, UniProt Q8NET8); test: whole-cell patch-clamp of hTRPV3 currents expressed in HEK293 cells; conditions: for inhibition of hTRPV3 channel current activated by 2-APB: compound 50 μmol/L, agonist 2-APB 50 μmol/L, n = 5; for Hill coefficient: inhibition of hTRPV3 currents evoked by 2-APB 50 μmol/L
T1 sequence (Q8NET8 1-790): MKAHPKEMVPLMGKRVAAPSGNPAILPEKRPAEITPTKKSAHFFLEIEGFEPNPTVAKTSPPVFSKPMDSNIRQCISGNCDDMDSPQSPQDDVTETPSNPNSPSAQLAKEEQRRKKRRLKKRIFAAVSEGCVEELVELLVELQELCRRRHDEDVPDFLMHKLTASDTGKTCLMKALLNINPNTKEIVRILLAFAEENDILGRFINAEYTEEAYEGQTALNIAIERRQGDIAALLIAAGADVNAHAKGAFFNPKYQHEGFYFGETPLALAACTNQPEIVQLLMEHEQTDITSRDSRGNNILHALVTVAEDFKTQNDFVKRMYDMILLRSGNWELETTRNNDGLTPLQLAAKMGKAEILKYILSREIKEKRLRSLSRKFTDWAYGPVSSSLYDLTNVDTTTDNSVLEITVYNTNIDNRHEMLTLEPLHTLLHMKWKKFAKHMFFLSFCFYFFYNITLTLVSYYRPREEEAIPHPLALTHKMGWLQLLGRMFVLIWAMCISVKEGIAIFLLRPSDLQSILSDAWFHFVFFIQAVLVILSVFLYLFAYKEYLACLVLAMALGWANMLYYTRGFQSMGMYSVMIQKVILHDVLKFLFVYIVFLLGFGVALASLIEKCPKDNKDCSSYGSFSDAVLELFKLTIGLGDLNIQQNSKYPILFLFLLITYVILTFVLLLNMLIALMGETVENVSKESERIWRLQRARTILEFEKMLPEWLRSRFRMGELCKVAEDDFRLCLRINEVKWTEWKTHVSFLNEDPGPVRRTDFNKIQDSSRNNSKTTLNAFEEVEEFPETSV
Procedure, shortened: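 Whole-cell currents were recorded from hTRPV3-transfected HEK293 cells (EGFP-identified, 18 h post-transfection) at 22–24 °C. Cells were held at 0 mV and ramped from −100 to +100 mV over 500 ms every 2 s. Currents were activated by 50 μmol/L 2-APB; test compound was added at 50 μmol/L or at 0.01–100 μmol/L. Outward current at +80 mV was fitted to a Hill equation for IC50; n = 5–8.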

[2] = target: T2, mTRPV3 F666A (Mus musculus, UniProt Q8K424, F666A); test: whole-cell patch-clamp of mTRPV3 F666A mutant in HEK293 cells; conditions: compound 50 μmol/L; 2-APB; compared with WT mTRPV3
T2 sequence (Q8K424 1-791 F666A): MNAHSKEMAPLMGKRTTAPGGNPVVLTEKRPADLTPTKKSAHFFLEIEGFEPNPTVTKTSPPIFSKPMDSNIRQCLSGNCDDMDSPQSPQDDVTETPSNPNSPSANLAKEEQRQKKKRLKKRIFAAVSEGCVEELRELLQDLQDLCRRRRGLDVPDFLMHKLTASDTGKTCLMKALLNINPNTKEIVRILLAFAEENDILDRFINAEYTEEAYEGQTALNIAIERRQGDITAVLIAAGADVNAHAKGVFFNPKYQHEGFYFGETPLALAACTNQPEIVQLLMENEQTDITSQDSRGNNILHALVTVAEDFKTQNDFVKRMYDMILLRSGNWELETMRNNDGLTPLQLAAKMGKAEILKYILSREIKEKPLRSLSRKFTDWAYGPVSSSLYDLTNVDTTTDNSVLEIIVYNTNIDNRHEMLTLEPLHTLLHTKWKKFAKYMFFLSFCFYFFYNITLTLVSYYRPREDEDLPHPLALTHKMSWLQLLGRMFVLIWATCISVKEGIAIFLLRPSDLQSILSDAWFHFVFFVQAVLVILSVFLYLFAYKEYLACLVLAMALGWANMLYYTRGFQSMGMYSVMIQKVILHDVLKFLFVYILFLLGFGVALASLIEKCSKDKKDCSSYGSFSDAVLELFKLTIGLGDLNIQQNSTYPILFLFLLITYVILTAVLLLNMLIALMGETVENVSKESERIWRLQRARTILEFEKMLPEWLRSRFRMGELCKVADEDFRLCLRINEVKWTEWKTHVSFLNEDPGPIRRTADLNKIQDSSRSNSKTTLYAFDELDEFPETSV
Procedure, shortened: (§1)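 Mouse Trpv3 point mutants were made by site-directed mutagenesis, sequence-verified, and transiently expressed in HEK293 cells alongside wild-type mTRPV3. Whole-cell ramp recordings (−100 to +100 mV, 500 ms, holding 0 mV) were made at 22–24 °C. Currents were activated by 2-APB, and inhibition by 50 μmol/L test compound in the presence of 2-APB was compared with wild type; n = 3–8.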

[3] = target: T3, mTRPV3 V662A (Mus musculus, UniProt Q8K424, V662A); test: whole-cell patch-clamp of mTRPV3 V662A mutant in HEK293 cells; conditions: compound 50 μmol/L; 2-APB; compared with WT mTRPV3
T3 sequence (Q8K424 1-791 V662A): T2 sequence (Q8K424 1-791 F666A) with V662A, A666F
Procedure, shortened: as §1

| SMILES | inhibition of hTRPV3 channel current activated by 2-APB [1] | better potency of IAB versus IAA ([1]; from hTRPV3 IC50 values) [fold] | Hill coefficient [1] | effect of mutation on compound-induced inhibition of mTRPV3 currents [2] | effect of mutation on compound-induced inhibition of mTRPV3 currents [3] |
| --- | --- | --- | --- | --- | --- |
| O=C(/C=C/c1ccc(O)c(O)c1)O[C@@H]1[C@H](O)C[C@@](O)(C(=O)O)C[C@H]1OC(=O)/C=C/c1ccc(O)c(O)c1 [IAB, isochlorogenic acid B] | ~86.4 ± 3.3% | 3 | 0.53 | markedly reduced | no obvious effect |
| O=C(/C=C/c1ccc(O)c(O)c1)O[C@@H]1C[C@](O)(C(=O)O)C[C@@H](OC(=O)/C=C/c2ccc(O)c(O)c2)[C@H]1O [IAA, isochlorogenic acid A] | about 80.8 ± 2.1% | – | 0.50 | markedly reduced | no obvious effect |

From paper PMC8897028 (Acta Pharmaceutica Sinica. B, 2021)
